The text below walks through data of ChEMBL document CHEMBL1127321, “Synthesis and photodynamic activities of silicon 2,3-naphthalocyanine derivatives” (J Med Chem, 1994).

Data set [1] can be described thus: Tested for extracellular drug concentration required to kill 50 percent of V-79 cells after one hour incubation period and subsequent exposure red light. To be noted: Chinese hamster, V79 cells; read-out: LD50.
The nature of data set [2]: Tested for extracellular drug concentration required to kill 50 percent of V-79 cells after one hour incubation period. To be noted: Chinese hamster, V79 cells; read-out: LD50.
Data set [3] relates to Mus musculus. The experiment in a line: Mean tissue uptake in skin determined in tumor-bearing mice after 3 hr by intravenous administration at 1 umol/kg. The class given is functional. In a few lines:
(§1)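 Male BALB/c AnN mice carrying intradermal EMT-6 tumours on the hind thighs (2×10^5 cells; used 6-8 days later at 4-8 mm diameter) received 1 μmol/kg iv via the tail vein in 10% Cremophor emulsion. Plasma from orbital-sinus blood and excised tissue were extracted with DMF overnight at 37 °C, then centrifuged. Dye was read by fluorescence (ex 766, em 780 nm) against per-tissue calibration curves. Mean with SE, n = 3.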

The test system of data set [4] is Mus musculus. The experiment in a line: Mean tissue uptake in skin determined in tumor-bearing mice after 6 hr by intravenous administration at 1 umol/kg. Type of data set: functional. The method in brief: as §1
Data set [5] relates to Mus musculus. The experiment in a line: Tested for plasma concentration in tumor-bearing mice after 2 day by intravenous administration at 1 umol/kg. Type of data set: functional. In a few lines:
as §1

The test system of data set [6] is Mus musculus. The experiment in a line: Mean tissue uptake in skin determined in tumor-bearing mice after 1 day by intravenous administration at 1 umol/kg. Type of data set: functional. The method in brief:
as §1

Data set [7] in a line: Tumor/muscle uptake ratio after 6 hr. The class given is functional, Muscle tissue. In a few lines: (§2)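 The ratio of tumour uptake (μg/g) to muscle uptake (μg/g), or to plasma concentration (μg/mL), was taken at each time point. Mice were EMT-6-bearing BALB/c (n = 3) given 1 μmol/kg iv in 10% Cremophor emulsion. Dye was measured by fluorescence (ex 766, em 780 nm) in DMF extracts and quantified against tissue-specific calibration curves.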

Data set [8] has as its system Mus musculus. The experiment in a line: Mean tissue uptake in skin determined in tumor-bearing mice after 1 hr by intravenous administration at 1 umol/kg. The class given is functional. The method in brief: as §1
Data set [9] can be described thus: Tumor/muscle uptake ratio after 1 hr. The class given is functional, Muscle tissue. The method in brief:
as §2

The subject of data set [10] is Mus musculus. The experiment in a line: Mean tissue uptake in muscle determined in tumor-bearing mice after 2 day by intravenous administration at 1 umol/kg. Type of data set: functional. In a few lines: as §1
Data set [11] has as its system Mus musculus. Put plainly: Mean tissue uptake in skin determined in tumor-bearing mice after 2 day by intravenous administration at 1 umol/kg. The class given is functional. In a few lines: as §1
Data set [12] deals with Mus musculus. Put plainly: Mean tissue uptake in skin determined in tumor-bearing mice after 7 days by intravenous administration at 1 umol/kg. Type of data set: functional. In a few lines:
as §1

Data set [13] concerns Mus musculus. The experiment in a line: Mean tissue uptake in tumor determined in tumor-bearing mice after 12 hour by intravenous administration at 1 umol/kg. Type of data set: functional. The method in brief: as §1
Data set [14] relates to Mus musculus. Put plainly: Mean tissue uptake in muscle determined in tumor-bearing mice after 3 hour by intravenous administration at 1 umol/kg. The class given is functional. The method in brief: as §1
Data set [15] in a line: Tumor/plasma uptake ratio after 2 day. The class given is functional. In a few lines:
as §2

Data set [16] in a line: Tumor/plasma uptake ratio after 1 hr. Type of data set: functional. In a few lines: as §2
Data set [17] deals with Mus musculus. Put plainly: Tested for plasma concentration in tumor-bearing mice after 1 hour by intravenous administration at 1 umol/kg. Type of data set: functional. In a few lines: as §1
Data set [18] is described as follows: Tumor/muscle uptake ratio after 1 day. The class given is functional, Muscle tissue. The method in brief:
as §2

Data set [19] concerns Mus musculus. Put plainly: Mean tissue uptake in tumor determined in tumor-bearing mice after 1 hour by intravenous administration at 1 umol/kg. The class given is functional. The method in brief: as §1
Data set [20] concerns Mus musculus. Put plainly: Mean tissue uptake in muscle determined in tumor-bearing mice after 1 hour by intravenous administration at 1 umol/kg. The class given is functional. In a few lines: as §1
Data set [21] is described as follows: Tumor/plasma uptake ratio after 6 hr. The class given is functional. The method in brief: as §2
A short description of data set [22]: Tumor/plasma uptake ratio after 12 hr. The class given is functional. The method in brief: as §2
Data set [23] deals with Mus musculus. Put plainly: Tested for plasma concentration in tumor-bearing mice after 12 hour by intravenous administration at 1 umol/kg. Type of data set: functional. In a few lines: as §1
A short description of data set [24]: Tumor/plasma uptake ratio after 3 hr. The class given is functional. In a few lines: as §2
The test system of data set [25] is Mus musculus. Put plainly: Tested for plasma concentration in tumor-bearing mice after 6 hour by intravenous administration at 1 umol/kg. The class given is functional. In a few lines:
as §1

Data set [26] is described as follows: Tumor/muscle uptake ratio after 7 days. Type of data set: functional, Muscle tissue. In a few lines:
as §2

Data set [27] relates to Mus musculus. The experiment in a line: Mean tissue uptake in tumor determined in tumor-bearing mice after 3 day by intravenous administration at 1 umol/kg. Type of data set: functional. The method in brief: as §1
The nature of data set [28]: Tumor/plasma uptake ratio after 1 day. Type of data set: functional. The method in brief:
as §2

The subject of data set [29] is Mus musculus. Put plainly: Tested for plasma concentration in tumor-bearing mice after 1 day by intravenous administration at 1 umol/kg. The class given is functional. In a few lines:
as §1

Data set [30] deals with Mus musculus. The experiment in a line: Mean tissue uptake in skin determined in tumor-bearing mice after 12 hr by intravenous administration at 1 umol/kg. Type of data set: functional. The method in brief: as §1
Data set [31] relates to Mus musculus. The experiment in a line: Mean tissue uptake in tumor determined in tumor-bearing mice after 6 hour by intravenous administration at 1 umol/kg. The class given is functional. The method in brief:
as §1

The nature of data set [32]: Tumor/muscle uptake ratio after 2 day. The class given is functional, Muscle tissue. The method in brief:
as §2

Data set [33] has as its system Mus musculus. Put plainly: Mean tissue uptake in muscle determined in tumor-bearing mice after 3 days by intravenous administration at 1 umol/kg. The class given is functional. In a few lines: as §1
Data set [34] deals with Mus musculus. Put plainly: Mean tissue uptake in tumor determined in tumor-bearing mice after 1 day by intravenous administration at 1 umol/kg. Type of data set: functional. The method in brief: as §1
For data set [35], the system named is Mus musculus. Put plainly: Tested for plasma concentration in tumor-bearing mice after 7 day by intravenous administration at 1 umol/kg. Type of data set: functional. In a few lines:
as §1

The test system of data set [36] is Mus musculus. Put plainly: Mean tissue uptake in skin determined in tumor-bearing mice after 3 days by intravenous administration at 1 umol/kg. Type of data set: functional. In a few lines: as §1
The subject of data set [37] is Mus musculus. Put plainly: Mean tissue uptake in tumor determined in tumor-bearing mice after 3 hour by intravenous administration at 1 umol/kg. The class given is functional. In a few lines:
as §1

The subject of data set [38] is Mus musculus. The experiment in a line: Tested for plasma concentration in tumor-bearing mice after 3 hour by intravenous administration at 1 umol/kg. Type of data set: functional. The method in brief: as §1
For data set [39], the system named is Mus musculus. The experiment in a line: Mean tissue uptake in tumor determined in tumor-bearing mice after 7 day by intravenous administration at 1 umol/kg. The class given is functional. In a few lines: as §1
Data set [40] relates to Mus musculus. The experiment in a line: Mean tissue uptake in muscle determined in tumor-bearing mice after 12 hour by intravenous administration at 1 umol/kg. Type of data set: functional. The method in brief:
as §1

The test system of data set [41] is Mus musculus. The experiment in a line: Mean tissue uptake in muscle determined in tumor-bearing mice after 7 days by intravenous administration at 1 umol/kg. The class given is functional. The method in brief: as §1
A short description of data set [42]: Tumor/muscle uptake ratio after 3 hr. Type of data set: functional, Muscle tissue. In a few lines:
as §2

Data set [43] is described as follows: Tumor/muscle uptake ratio after 3 days. Type of data set: functional, Muscle tissue. The method in brief: as §2
The nature of data set [44]: Tumor/plasma uptake ratio after 3 days. Type of data set: functional. In a few lines: as §2
Data set [45] concerns Mus musculus. The experiment in a line: Mean tissue uptake in tumor determined in tumor-bearing mice after 2 day by intravenous administration at 1 umol/kg. The class given is functional. In a few lines: as §1
The test system of data set [46] is Mus musculus. The experiment in a line: Mean tissue uptake in muscle determined in tumor-bearing mice after 6 hour by intravenous administration at 1 umol/kg. The class given is functional. The method in brief: as §1
For data set [47], the system named is Mus musculus. The experiment in a line: Tested for plasma concentration in tumor-bearing mice after 3 day by intravenous administration at 1 umol/kg. The class given is functional. In a few lines: as §1
Data set [48] concerns Mus musculus. Put plainly: Mean tissue uptake in muscle determined in tumor-bearing mice after 1 day by intravenous administration at 1 umol/kg. The class given is functional. The method in brief: as §1
The nature of data set [49]: Tumor/muscle uptake ratio after 12 hr. The class given is functional, Muscle tissue. The method in brief: as §2

Each structure is given as a SMILES string.

As for `CCCCCC[Si](CCCCCC)(CCCCCC)O[Si]1(O[Si](CCCCCC)(CCCCCC)CCCCCC)n2c3c4cc5ccccc5cc4c2/N=C2N=C(/N=c4/c5cc6ccccc6cc5/c(n41)=N/C1=NC(=N\3)/c3cc4ccccc4cc31)c1cc3ccccc3cc1\2`, the results for the CC50 at 1 h in data set [1] and in data set [2] were 29 µM and 46 µM, respectively.

For `CC(C)(C)[Si](C)(C)O[Si]1(O[Si](C)(C)C(C)(C)C)n2c3c4cc5ccccc5cc4c2/N=C2N=C(/N=c4/c5cc6ccccc6cc5/c(n41)=N/C1=NC(=N\3)/c3cc4ccccc4cc31)c1cc3ccccc3cc1\2`, the CC50 at 1 h came to 12 µM in [1] and 36 µM in data set [2].

`CC(C)C(C)(C)[Si](C)(C)O[Si]1(O[Si](C)(C)C(C)(C)C(C)C)n2c3c4cc5ccccc5cc4c2/N=C2N=C(/N=c4/c5cc6ccccc6cc5/c(n41)=N/C1=NC(=N\3)/c3cc4ccccc4cc31)c1cc3ccccc3cc1\2`: the Tissue distribution in [3] came to 0.51 µg/g; in [4], 0.36 µg/g; in [6] it was 0.46 µg/g; in data set [8], 0.13 µg/g; in data set [10] it was 0.08 µg/g; in data set [11] it was 0.43 µg/g. The Tissue distribution in [12] turned out to be 0.35 µg/g; in data set [13], 0.9 µg/g; in data set [14], 0.32 µg/g; in [19] it was 0.43 µg/g; in data set [20], 0.12 µg/g; in data set [27], 0.77 µg/g. The Tissue distribution in data set [30] was determined as 0.56 µg/g; in data set [31] it was 0.65 µg/g; in data set [33] it was 0.13 µg/g; in [34] it was 0.71 µg/g; in data set [36], 0.44 µg/g; in data set [37] it was 0.46 µg/g. The Tissue distribution in [39] is 0.51 µg/g; in data set [40], 0.09 µg/g; in data set [41] it was 0.08 µg/g; in data set [45], 0.73 µg/g; in [46], 0.98 µg/g; in data set [48], 0.11 µg/g. Further, the Blood clearance in data set [5] amounted to 0.21 µg/mL; in data set [17], 12.94 µg/mL; in data set [23] it was 5.51 µg/mL; in data set [25], 9.12 µg/mL; in data set [29] it was 2.06 µg/mL; in [35], 0 µg/mL. Also, the Blood clearance is 11.28 µg/mL in data set [38] and 0.02 µg/mL in [47]. The Ratio is listed as 0.7 in data set [7]; 3.6 in [9]; 3.5 in data set [15]; 0.03 in data set [16]; 6.4 in [18]; 0.07 in data set [21]. The Ratio in data set [22] was determined as 0.16; in data set [24], 0.04; in [26], 6.4; in data set [28] it was 0.34; in data set [32], 9.1; in [42], 1.4. Moreover, the Ratio in [43] is 5.9; in data set [44], 38; in [49], 10. Further, the CC50 at 1 h in [1] turned out to be 5.5 µM; in data set [2], 6.5 µM.

As for `CCCCCCCCCCCCCCCCCC[Si](C)(C)O[Si]1(O[Si](C)(C)CCCCCCCCCCCCCCCCCC)n2c3c4cc5ccccc5cc4c2/N=C2N=C(/N=c4/c5cc6ccccc6cc5/c(n41)=N/C1=NC(=N\3)/c3cc4ccccc4cc31)c1cc3ccccc3cc1\2`, the values for the CC50 at 1 h in [1] and in data set [2] were 1.8 µM and 4.2 µM, respectively.
